For six molecules, IC50 and Activity results are on record in ChEMBL document CHEMBL1151835, “Micropeptins from the freshwater cyanobacterium Microcystis aeruginosa (NIES-100)” (J Nat Prod, 2009).

Converted amounts (≈) assume the structure as drawn. The source made the active and inactive calls. No cut-off for these calls is given here.

Assay [1] is described as follows: Inhibition of trypsin.
Assay [2] can be described thus: Inhibition of chymotrypsin. The method in brief:
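Alpha-chymotrypsin type II was made up at 15 U/mL in 50 mM Tris-HCl (pH 7.6). The enzyme and test solution were preincubated at 37 °C for 5 min. Substrate solution was N-succinyl-L-phenylalanyl-p-nitroanilide, 1 mg/mL in buffer. After adding it, absorbance at 405 nm was read at once and again after 30 min at 37 °C.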

The target in assay [3] is Prothrombin (Homo sapiens) (UniProt P00734). The assay can be described thus: Inhibition of thrombin at 20 ug/ml.
A short description of assay [4]: Inhibition of trypsin at 20 ug/ml.

As a reminder, the IC50 is the concentration at which inhibition is half-maximal. Consider `CCCCCC(=O)N[C@@H](CCC(=O)O)C(=O)N[C@@H]1C(=O)N[C@@H](CCCNC(=N)N)C(=O)N[C@H]2CC[C@@H](O)N(C2=O)[C@@H](CC(C)C)C(=O)N(C)[C@@H](Cc2ccc(O)cc2)C(=O)N[C@@H](C(C)C)C(=O)O[C@@H]1C` [MICROPEPTIN B], for which the IC50 in assay [1] turned out to be 0.25 µg/mL (≈ 0.253 µM).

Turning to `CCCCCC(=O)N[C@@H](CCC(=O)O)C(=O)N[C@@H]1C(=O)N[C@@H](Cc2ccc(O)cc2)C(=O)N[C@H]2CC[C@@H](O)N(C2=O)[C@@H](Cc2ccccc2)C(=O)N(C)[C@@H](Cc2ccc(O)cc2)C(=O)N[C@@H](C(C)C)C(=O)O[C@@H]1C` [MICROPEPTIN C], the IC50 in assay [2] is 1.1 µg/mL (≈ 1.07 µM). Further, the outcome in assay [3] and in assay [4] was inactive.

On to `CCCCCCCC(=O)N[C@@H](CCC(=O)O)C(=O)N[C@@H]1C(=O)N[C@@H](Cc2ccc(O)cc2)C(=O)N[C@H]2CC[C@@H](O)N(C2=O)[C@@H](Cc2ccccc2)C(=O)N(C)[C@@H](Cc2ccc(O)cc2)C(=O)N[C@@H](C(C)C)C(=O)O[C@@H]1C` [MICROPEPTIN D], for which the IC50 in assay [2] stood at 1.2 µg/mL (≈ 1.14 µM). Also, the outcome in assay [3] and in assay [4] was inactive.

Molecule `CCCCCC(=O)N[C@@H](CCC(=O)O)C(=O)N[C@@H]1C(=O)N[C@@H](Cc2ccc(O)cc2)C(=O)N[C@H]2CC[C@@H](O)N(C2=O)[C@@H](CC(C)C)C(=O)N(C)[C@@H](Cc2ccc(O)cc2)C(=O)N[C@@H](C(C)C)C(=O)O[C@@H]1C` [MICROPEPTIN E] registered an IC50 in assay [2] of 1 µg/mL (≈ 1.01 µM). Also, the result in assay [3] and in assay [4] was inactive.

In assay [2], `CCCCCCCC(=O)N[C@@H](CCC(=O)O)C(=O)N[C@@H]1C(=O)N[C@@H](Cc2ccc(O)cc2)C(=O)N[C@H]2CC[C@@H](O)N(C2=O)[C@@H](CC(C)C)C(=O)N(C)[C@@H](Cc2ccc(O)cc2)C(=O)N[C@@H](C(C)C)C(=O)O[C@@H]1C` [MICROPEPTIN F] had an IC50 of 1.5 µg/mL (≈ 1.47 µM). For the same molecule, the outcome in assay [3] and in assay [4] was inactive.

Molecule `CCCCCC(=O)N[C@@H](CCC(=O)O)C(=O)N[C@@H]1C(=O)N[C@@H](Cc2ccc(O)cc2)C(=O)N[C@H]2CC[C@@H](O)N(C2=O)[C@@H](Cc2ccccc2)C(=O)N(C)[C@@H](Cc2c[nH]c3ccccc23)C(=O)N[C@@H](C(C)C)C(=O)O[C@@H]1C` [MICROPEPTIN T 1] had an IC50 in assay [1] of 3 µg/mL (≈ 2.85 µM).
